These results are taken from ChEMBL document CHEMBL1154648, “1,3-Dipolar cycloaddition of C-aryl-N-phenylnitrones to (R)-1-(1-phenylethyl)-3-[(E)-arylmethylidene]tetrahydro-4(1H)-pyridinones: synthesis and antimycobacterial evaluation of enantiomerically pure spiroisoxazolidines” (2010).

≈ marks a conversion by molar mass, not a printed value.

The subject of one assay is Mycobacterium tuberculosis. The assay can be described thus: Ratio of MIC for drug to MIC for ethambutol against Mycobacterium tuberculosis H37Rv after 28 days by agar dilution method.
Details: not given
Format: functional.
Turning to `Cc1ccc([C@@H]2[C@H](c3ccc(C)cc3)[C@]3(CN([C@H](C)c4ccccc4)CCC3=O)ON2c2ccccc2)cc1`, the Ratio was found to be 2.5.

The next assay deals with Mycobacterium tuberculosis. In words: Antitubercular activity against Mycobacterium tuberculosis H37Rv after 28 days by agar dilution method. Format: functional. Particulars: 672 h. Summed up:
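Tenfold serial dilutions were incorporated into Middlebrook 7H11 agar with OADC. The H37Rv inoculum came from fresh 7H11/OADC slants, set to 1 mg/mL wet weight in 0.05% Tween 80 saline and diluted 10^-2 (about 10^7 cfu/mL). 5 µL was spotted per tube and incubated at 37 °C, read at 28 days. MIC was the lowest concentration giving complete growth inhibition, tested in triplicate.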
With `Cc1ccc([C@@H]2[C@H](c3ccc(C)cc3)N(c3ccccc3)O[C@]23CN([C@H](C)c2ccccc2)CCC3=O)cc1`, 6.06 µM (≈ 3.13 µg/mL) was the least that counted as inhibitory (MIC).
Take `Cc1ccc([C@@H]2[C@H](c3ccccc3)N(c3ccccc3)O[C@]23CN([C@H](C)c2ccccc2)CCC3=O)cc1`: it took 12.4 µM (≈ 6.25 µg/mL) to inhibit growth (MIC).
Still for that read-out and setting: then `Cc1ccc([C@@H]2C(c3ccc(Cl)cc3)=NO[C@]23CN([C@H](C)c2ccccc2)CCC3=O)cc1`, with 6.82 µM (≈ 3.13 µg/mL); and `Cc1ccc([C@H]2N(c3ccccc3)O[C@H](c3ccccc3)[C@@]23CN([C@H](C)c2ccccc2)CCC3=O)cc1`, with 24.9 µM (≈ 12.5 µg/mL).
`C[C@H](c1ccccc1)N1CCC(=O)[C@]2(C1)ON=C(c1ccccc1)[C@H]2c1ccccc1Cl`: it took 7.03 µM (≈ 3.13 µg/mL) to inhibit growth (MIC).
Still for that read-out and setting: with `C[C@H](c1ccccc1)N1CCC(=O)[C@]2(C1)ON=C(c1ccccc1)[C@H]2c1ccccc1` the figure was 60.9 µM (≈ 25 µg/mL); with `C[C@H](c1ccccc1)N1CCC(=O)[C@@]2(C1)[C@@H](c1ccccc1)ON(c1ccccc1)[C@@H]2c1ccccc1`, 25.6 µM (≈ 12.5 µg/mL).
In turn, `Cc1ccc([C@@H]2[C@H](c3ccccc3)[C@]3(CN([C@H](C)c4ccccc4)CCC3=O)ON2c2ccccc2)cc1` returned an MIC of 49.7 µM (≈ 25 µg/mL). Against the preceding compound, the MIC is about 1.9-fold higher.
`C[C@H](c1ccccc1)N1CCC(=O)[C@]2(C1)ON=C(c1ccc(Cl)cc1)[C@H]2c1ccc(Cl)cc1` came in with an MIC of 3.25 µM (≈ 1.56 µg/mL).
The compound `C[C@H](c1ccccc1)N1CCC(=O)[C@]2(C1)ON=C(c1ccccc1)[C@H]2c1cccc2ccccc12` showed an MIC of 27.1 µM (≈ 12.5 µg/mL). Compared with the last compound, the MIC is about 8.3-fold higher.
`Cc1ccc([C@@H]2[C@H](c3ccc(C)cc3)[C@]3(CN([C@H](C)c4ccccc4)CCC3=O)ON2c2ccccc2)cc1` displayed an MIC of 3.02 µM (≈ 1.56 µg/mL).
In the case of `C[C@H](c1ccccc1)N1CCC(=O)[C@@]2(C1)ON=C(c1ccc(Cl)cc1)[C@H]2c1ccccc1`, the MIC was found to be 14.1 µM (≈ 6.25 µg/mL).
Same read-out and setting: with `Cc1ccc([C@H]2[C@@H](c3ccc(Cl)cc3)[C@@]3(CN([C@H](C)c4ccccc4)CCC3=O)ON2c2ccccc2)cc1` the figure was 11.6 µM (≈ 6.25 µg/mL).
Compound `C[C@H](c1ccccc1)N1CCC(=O)[C@]2(C1)ON(c1ccccc1)[C@@H](c1ccccc1)[C@H]2c1ccccc1Cl` came in with an MIC of 23.9 µM (≈ 12.5 µg/mL).
In turn, `C[C@H](c1ccccc1)N1CCC(=O)[C@]2(C1)ON=C(c1ccc(Cl)cc1)[C@H]2c1cccc2ccccc12` displayed a minimal inhibitory concentration (MIC) of 25.2 µM (≈ 12.5 µg/mL).
Regarding `C[C@H](c1ccccc1)N1CCC(=O)[C@]2(C1)ON(c1ccccc1)[C@@H](c1ccccc1)[C@H]2c1cccs1`, inhibition of growth (MIC) required 6.33 µM (≈ 3.13 µg/mL).
Compound `NNC(=O)c1ccncc1` [ISONIAZID] had an MIC of 0.36 µM (≈ 0.0494 µg/mL).
In turn, `C[C@H](c1ccccc1)N1CCC(=O)[C@]2(C1)ON=C(c1ccccc1)[C@H]2c1ccc(Cl)cc1` yielded an MIC of 14.1 µM (≈ 6.25 µg/mL).
Compound `C[C@H](c1ccccc1)N1CCC(=O)[C@]2(C1)ON=C(c1ccc(Cl)cc1)[C@H]2c1ccccc1Cl` displayed an MIC of 3.25 µM (≈ 1.56 µg/mL).
As to `C[C@H](c1ccccc1)N1CCC(=O)[C@@]2(C1)ON(c1ccccc1)[C@H](c1ccccc1)[C@@H]2c1ccccc1Cl`, inhibition of growth (MIC) required 5.98 µM (≈ 3.13 µg/mL).
Same read-out and setting: with `Cc1ccc([C@H]2[C@@H](c3ccccc3)[C@@]3(CN([C@H](C)c4ccccc4)CCC3=O)ON2c2ccccc2)cc1` the figure was 49.7 µM (≈ 25 µg/mL); with `C[C@H](c1ccccc1)N1CCC(=O)[C@]2(C1)ON(c1ccccc1)[C@@H](c1ccccc1)[C@H]2c1ccccc1`, 25.6 µM (≈ 12.5 µg/mL); with `Cc1ccc([C@H]2[C@@H](c3ccccc3)N(c3ccccc3)O[C@@]23CN([C@H](C)c2ccccc2)CCC3=O)cc1`, 24.9 µM (≈ 12.5 µg/mL).
With `Cc1ccc([C@@H]2[C@H](c3ccc(Cl)cc3)[C@]3(CN([C@H](C)c4ccccc4)CCC3=O)ON2c2ccccc2)cc1`, the minimal inhibitory concentration (MIC) came to 23.3 µM (≈ 12.5 µg/mL). The MIC values of the last two compounds are within 1.5-fold of each other.
Still for that read-out and setting: then `Cc1ccc([C@H]2[C@@H](c3ccccc3Cl)[C@@]3(CN([C@H](C)c4ccccc4)CCC3=O)ON2c2ccccc2)cc1`, with 11.6 µM (≈ 6.25 µg/mL).
`Cc1ccc([C@H]2[C@@H](c3cccs3)[C@@]3(CN([C@H](C)c4ccccc4)CCC3=O)ON2c2ccccc2)cc1` returned an MIC of 24.6 µM (≈ 12.5 µg/mL).
In turn, `C[C@H](c1ccccc1)N1CCC(=O)[C@@]2(C1)ON(c1ccccc1)[C@H](c1ccccc1)[C@@H]2c1ccccc1` came in with an MIC of 25.6 µM (≈ 12.5 µg/mL).
`CO[C@H]1/C=C/O[C@@]2(C)Oc3c(C)c(O)c4c(O)c(c(/C=N/N5CCN(C)CC5)c(O)c4c3C2=O)NC(=O)/C(C)=C\C=C\[C@H](C)[C@H](O)[C@@H](C)[C@@H](O)[C@@H](C)[C@H](OC(C)=O)[C@@H]1C` [RIFAMPIN] showed an MIC of 0.12 µM (≈ 0.0988 µg/mL).
On to `CC[C@@H](CO)NCCN[C@@H](CC)CO` [ETHAMBUTOL], for which the lowest concentration to inhibit growth (MIC) was 7.64 µM (≈ 1.56 µg/mL).
Consider `Cc1ccc([C@@H]2C(c3ccccc3)=NO[C@]23CN([C@H](C)c2ccccc2)CCC3=O)cc1`, for which the lowest concentration to inhibit growth (MIC) was 14.7 µM (≈ 6.25 µg/mL).
`Cc1ccc([C@@H]2[C@H](c3ccccc3Cl)[C@]3(CN([C@H](C)c4ccccc4)CCC3=O)ON2c2ccccc2)cc1`: the MIC was 11.6 µM (≈ 6.25 µg/mL). The MIC values of the last two compounds are within 1.5-fold of each other.

As a reminder, the MIC is the smallest concentration in the dilution series that meets the test's criterion for growth inhibition.
